Activity calls are given as the source filed them.

Series [1] deals with T1, Transient receptor potential cation channel subfamily V member 1 (Rattus norvegicus, UniProt O35433). In words: Antagonist activity at rat TRPV1 expressed in CHO cells assessed as inhibition of acid-induced calcium influx. The class given is functional, cell-based. Summed up: (§1)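 CHO cells stably transfected with human or rat TRPV1 were preincubated with compound for 2 min at room temperature. After washout, uptake was read by scintillation counting. IC50 values come from inhibition curves, averaging at least two experiments run in triplicate.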
T1 sequence (O35433 whole entry): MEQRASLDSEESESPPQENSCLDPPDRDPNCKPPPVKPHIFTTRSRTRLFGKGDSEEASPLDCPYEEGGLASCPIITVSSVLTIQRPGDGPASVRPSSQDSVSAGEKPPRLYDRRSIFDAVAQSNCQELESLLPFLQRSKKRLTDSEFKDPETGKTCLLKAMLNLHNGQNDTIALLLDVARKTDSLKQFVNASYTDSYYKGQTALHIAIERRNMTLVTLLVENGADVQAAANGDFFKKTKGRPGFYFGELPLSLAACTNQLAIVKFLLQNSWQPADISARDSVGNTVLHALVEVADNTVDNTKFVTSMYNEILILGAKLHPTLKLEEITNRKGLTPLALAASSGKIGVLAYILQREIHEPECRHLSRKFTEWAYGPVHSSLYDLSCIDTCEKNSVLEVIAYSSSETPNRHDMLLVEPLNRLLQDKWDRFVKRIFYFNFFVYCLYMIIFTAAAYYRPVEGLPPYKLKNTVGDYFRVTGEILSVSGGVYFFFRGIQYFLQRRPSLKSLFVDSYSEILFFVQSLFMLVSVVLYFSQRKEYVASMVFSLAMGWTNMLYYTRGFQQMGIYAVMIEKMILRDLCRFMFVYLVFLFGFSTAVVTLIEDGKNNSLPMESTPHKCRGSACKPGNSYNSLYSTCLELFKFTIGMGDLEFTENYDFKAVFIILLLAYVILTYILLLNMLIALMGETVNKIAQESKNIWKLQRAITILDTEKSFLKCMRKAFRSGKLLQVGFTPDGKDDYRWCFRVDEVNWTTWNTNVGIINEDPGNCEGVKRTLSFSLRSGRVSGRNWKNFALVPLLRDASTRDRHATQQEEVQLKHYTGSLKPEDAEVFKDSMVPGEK

In series [2] the target is T2, Transient receptor potential cation channel subfamily V member 1 (Homo sapiens, UniProt Q8NER1). Nature of the series: Agonist activity at TRPV1 expressed in CHO cells. The class given is functional, cell-based.
T2 sequence (Q8NER1 whole entry): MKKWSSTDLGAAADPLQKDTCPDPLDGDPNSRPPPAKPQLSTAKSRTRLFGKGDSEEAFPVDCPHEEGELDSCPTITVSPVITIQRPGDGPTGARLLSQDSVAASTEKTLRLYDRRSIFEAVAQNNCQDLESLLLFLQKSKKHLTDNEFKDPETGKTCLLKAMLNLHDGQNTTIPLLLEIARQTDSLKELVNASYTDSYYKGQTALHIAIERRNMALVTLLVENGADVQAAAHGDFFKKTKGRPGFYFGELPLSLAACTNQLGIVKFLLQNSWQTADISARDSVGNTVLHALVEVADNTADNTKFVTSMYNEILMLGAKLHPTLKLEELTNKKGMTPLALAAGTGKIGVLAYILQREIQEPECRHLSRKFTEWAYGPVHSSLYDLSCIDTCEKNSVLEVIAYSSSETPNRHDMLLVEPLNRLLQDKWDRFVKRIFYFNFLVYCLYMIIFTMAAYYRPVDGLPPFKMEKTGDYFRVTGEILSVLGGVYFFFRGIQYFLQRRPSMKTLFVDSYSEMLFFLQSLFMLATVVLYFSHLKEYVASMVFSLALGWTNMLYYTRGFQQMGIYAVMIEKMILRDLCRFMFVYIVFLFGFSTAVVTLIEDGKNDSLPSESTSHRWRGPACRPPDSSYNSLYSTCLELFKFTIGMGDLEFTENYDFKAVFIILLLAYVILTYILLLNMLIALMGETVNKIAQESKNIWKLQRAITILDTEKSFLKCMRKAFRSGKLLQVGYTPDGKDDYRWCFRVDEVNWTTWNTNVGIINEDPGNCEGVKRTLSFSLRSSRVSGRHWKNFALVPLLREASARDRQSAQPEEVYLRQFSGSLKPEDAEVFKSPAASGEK
For series [3], the target named is T1, Transient receptor potential cation channel subfamily V member 1. In words: Antagonist activity at rat TRPV1 expressed in CHO cells assessed as inhibition of capsaicin-induced calcium influx. The class given is functional, cell-based. The essentials:
(§2)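 Human or rat TRPV1-CHO cells were preincubated with compound for 2 min at room temperature in HBSS with 0.1 mg/mL BSA and 1 mM HEPES pH 7.4. Cells were washed and radioactivity counted. IC50 is the mean of at least two experiments, triplicate per concentration, ±SEM.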

A short description of series [4]: Cmax in Sprague-Dawley rat at 5 mg/kg, po. The class given is ADME, organism-based. Details: dose 5 mg/kg, route oral. The following applies: in vivo. Summed up: (§3)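 Sprague-Dawley rats were dosed orally at 5 mg/kg as a suspension in 5% Tween 80 in Oraplus. Cmax, tmax, AUC0-∞ and oral bioavailability were determined. Values are means of n = 2 animals per study, or of five studies.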

Series [5] is described as follows: AUC (0-infinity) in Sprague-Dawley rat at 2 mg/kg, iv. The following applies: plasma. Details: time infinity, dose 2 mg/kg, route intravenous. Type of series: ADME, organism-based. Summed up:
(§4)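 Male Sprague-Dawley rats received a single intravenous dose of 2 mg/kg given as a solution in DMSO. Plasma AUC0-∞, clearance, Vss and t1/2 were derived. Values are means of n = 2 animals per study, or of four studies.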

Series [6] is described as follows: Clearance in Sprague-Dawley rat at 2 mg/kg, iv. Set-up: dose 2 mg/kg, route intravenous. The following applies: in vivo. Type of series: ADME, organism-based. Summed up:
as §4

A short description of series [7]: Half life in Sprague-Dawley rat at 2 mg/kg, iv. Type of series: ADME, organism-based. Set-up: dose 2 mg/kg, route intravenous. The following applies: in vivo. Summed up: as §4
Series [8] can be described thus: AUC (0-infinity) in Sprague-Dawley rat at 5 mg/kg, po. Type of series: ADME, organism-based. Set-up: time infinity, dose 5 mg/kg, route oral. The following applies: plasma. The essentials:
as §3

Series [9] is described as follows: Tmax in Sprague-Dawley rat at 5 mg/kg, po. Type of series: ADME, organism-based. Set-up: dose 5 mg/kg, route oral. The following applies: in vivo. The essentials:
as §3

Series [10] in a line: Bioavailability in Sprague-Dawley rat at 5 mg/kg, po. The following applies: in vivo. The class given is ADME, organism-based. Summed up:
as §3

Series [11] deals with T2, Transient receptor potential cation channel subfamily V member 1. Nature of the series: Antagonist activity at human TRPV1 expressed in CHO cells assessed as inhibition of capsaicin-induced calcium influx. The class given is functional, cell-based. The essentials:
as §2

Series [12] has the same target. Nature of the series: Antagonist activity at human TRPV1 expressed in CHO cells assessed as inhibition of acid-induced calcium influx. The class given is functional, cell-based. The essentials:
as §1

A short description of series [13]: Volume of distribution at steady state in Sprague-Dawley rat at 2 mg/kg, iv. The following applies: in vivo, read-out: Vss. Set-up: dose 2 mg/kg, route intravenous. Type of series: ADME, organism-based. Summed up: as §4
The nature of series [14]: AUC (0-infinity) in Sprague-Dawley rat at 3 mg/kg, iv. Type of series: ADME, organism-based. Set-up: time infinity, dose 3 mg/kg, route intravenous. The following applies: plasma.
Another series concerns Rattus norvegicus. Nature of the series: Blockade of capsaicin-induced hypothermic response in Sprague-Dawley rat at 40 mg/kg, po. The class given is functional, organism-based. Details: dose 40 mg/kg. Summed up: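 Male Sprague-Dawley rats (175–250 g) had core temperature monitored by radiotelemetry, with a 30 min baseline. Compound or vehicle was given by oral gavage in OraPlus/5% Tween-80 (5 mL/kg), at 40 mg/kg p.o., n = 8 per group. After 90 min, capsaicin 10 mg/kg or vehicle was injected intraperitoneally.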

Regarding `CC(C)(C)c1ccc(-c2cc(Oc3ccc4c(c3)OCCO4)ncn2)cc1`, in series [1], the IC50 was 0.67 µM. The same compound gave an EC50 in [2] above 4 µM.
On to `CC(C)(C)c1ccc(-c2nccc(Nc3ccc4c(c3)OCCO4)n2)cc1`, for which the half-maximal inhibitory concentration (IC50) in series [3] is above 4000 nM; in series [1], above 4 µM. Also, in series [2], the concentration giving a half-maximal response (EC50) is above 4 µM.
Consider `CC(C)(C)c1ccc(-c2cc(Nc3ccc4c(c3)OCCO4)cnn2)cc1`, for which the 50% inhibitory concentration (IC50) in series [3] is 840 nM; in series [1], above 4 µM. In series [2], this compound showed an EC50 above 4 µM.
Consider `FC(F)(F)c1ccc(-c2cc(Nc3ccc4cccnc4c3)ncn2)cc1`, for which, in series [4], the Cmax is 26 ng/mL. For the same compound, the values for the AUC(0-inf) in series [5] and in series [8] were 320 ng·h/mL and 94 ng·h/mL, respectively. The compound also gave a clearance in [6] of 51.7 mL/min/kg. In [7], this compound had a half-life of 102 min. Also, the IC50 was found to be 0.0066 µM in series [1], 0.6 nM in series [11] and 0.3 nM in series [12]. For the same compound, in series [9], the Tmax was determined as 5 h. The compound also yielded a bioavailability in series [10] of 6%. In [13], the Vd was 3 L/kg. Moreover, the EC50 in [2] is above 4 µM.
As to `CC(C)(C)c1ccc(-c2cccc(Nc3ccc4c(c3)OCCO4)n2)cc1`, the half-maximal inhibitory concentration (IC50) in series [3] was above 4000 nM; in series [1], above 4 µM. The EC50 in series [2] is above 4 µM.
For the compound `CC(C)(C)c1ccc(-c2cccc(Nc3ccc4c(c3)OCCO4)c2)cc1`, the IC50 is above 4000 nM in series [3] and above 4 µM in series [1]. For the same compound, the EC50 in series [2] is above 4 µM.
Consider `CC(C)(C)c1ccc(-c2cc(Sc3ccc4c(c3)OCCO4)ncn2)cc1`, for which the results for the IC50 in series [3] and in [1] were above 4000 nM and above 4 µM, respectively. This compound came in with an EC50 in series [2] above 4 µM.
As to `CC(C)(C)c1ccc(-c2ccnc(Nc3ccc4c(c3)OCCO4)c2)cc1`, the IC50 in [3] came out at 230 nM; in [1], 1.3 µM. The EC50 in series [2] was above 4 µM.
For `CC(C)(C)c1ccc(/C=C/C(=O)Nc2ccc3c(c2)OCCO3)cc1`, the AUC(0-inf) in series [14] was 680 ng·h/mL. This compound also showed an EC50 in series [2] above 4 µM.
Turning to `CC(C)(C)c1ccc(-c2ccnc(Nc3ccc4c(c3)OCCO4)n2)cc1`, the IC50 in series [3] was above 4000 nM; in [1] it was above 4 µM. In [2], this compound displayed an EC50 above 4 µM.
In the case of `CN(c1ccc2c(c1)OCCO2)c1cc(-c2ccc(C(C)(C)C)cc2)ncn1`, the figures for the IC50 in [3] and in series [1] were above 4000 nM and 2.2 µM, respectively. In series [2], the EC50 is above 4 µM.
For the compound `CC(C)(C)c1ccc(-c2cc(Cc3ccc4c(c3)OCCO4)ncn2)cc1`, the 50% inhibitory concentration (IC50) in series [3] was 914 nM; in [1], above 4 µM. Further, the EC50 in series [2] was above 4 µM.
`FC(F)(F)c1ccc(-c2cc(Nc3ccc4c(c3)OCCO4)ncn2)cc1`: the IC50 in series [3] is 430 nM; in series [1], 1.2 µM; in series [11] it was 120 nM; in series [12], 250 nM. The compound also had a half-maximal effective concentration (EC50) in series [2] above 4 µM.
As for `CC(C)(C)c1ccc(-c2cncc(Nc3ccc4c(c3)OCCO4)c2)cc1`, the IC50 in series [3] is 1210 nM; in series [1], above 4 µM. Besides, the EC50 in [2] is above 4 µM.
Consider `CC(C)(C)c1ccc(-c2cc(Nc3ccc4c(c3)OCCO4)ccn2)cc1`, for which the IC50 in series [3] was above 4000 nM; in [1], above 4 µM. Besides, the EC50 in series [2] was above 4 µM.
Take `FC(F)(F)c1ccc(-c2cc(Oc3ccc4cccnc4c3)ncn2)cc1`: the Cmax in series [4] stood at 300 ng/mL. Also, the AUC(0-inf) in series [5] was determined as 1590 ng·h/mL; in series [8], 2040 ng·h/mL. The compound also showed a half-life in series [7] of 168 min. Also, the time of peak concentration (Tmax) in series [9] was found to be 1.2 h. Further, the bioavailability in series [10] is 31%. Further, the IC50 was found to be 3.7 nM in series [11] and 4.2 nM in series [12]. Besides, the Vd in [13] is 3 L/kg. In the series on Rattus norvegicus, the result was Active. Besides, in [2], the EC50 was above 4 µM.
Turning to `CC(C)(C)c1ccc(Cc2cccn(-c3ccc4c(c3)OCCO4)c2=O)cc1`, the half-inhibitory concentration (IC50) in [3] is above 4000 nM; in [1], above 4 µM. The same compound showed an EC50 in series [2] above 4 µM.
For the compound `CC(C)(C)c1ccc(-c2cnnc(Nc3ccc4c(c3)OCCO4)c2)cc1`, the concentration for half-maximal inhibition (IC50) in series [3] was 780 nM; in series [1], above 4 µM. The compound further had an EC50 in series [2] above 4 µM.
Consider `CC(C)(C)c1ccc(-c2cncc(Nc3ccc4c(c3)OCCO4)n2)cc1`, for which the IC50 in series [3] is above 4000 nM; in series [1] it was above 4 µM. In [2], this compound had an EC50 above 4 µM.
In series [4], `CC(C)(C)c1ccc(-c2cc(Nc3ccc4cccnc4c3)ncn2)cc1` returned a Cmax of 34 ng/mL. The AUC(0-inf) was 340 ng·h/mL in series [5] and 79 ng·h/mL in series [8]. This compound also had a clearance in series [6] of 48.3 mL/min/kg. In [7], this compound showed a half-life of 96 min. Moreover, the IC50 in [3] was determined as 2 nM; in [1], 0.022 µM; in series [11] it was 1.9 nM; in series [12], 6.9 nM. Besides, the Tmax in series [9] came to 0.5 h. Also, in series [10], the bioavailability turned out to be 5%. For the same compound, the Vd in series [13] was found to be 3.1 L/kg. The same compound yielded an EC50 in series [2] above 4 µM.
For `CC(C)(C)c1ccc(/C=C2\CCCN(c3ccc4c(c3)OCCO4)C2=O)cc1`, the IC50 in [3] is above 4000 nM; in series [1] it was above 4 µM. Further, the EC50 in series [2] was above 4 µM.
For `CC(C)(C)c1ccc(-c2ncnc(Nc3ccc4c(c3)OCCO4)n2)cc1`, the figures for the IC50 in series [3] and in series [1] were 760 nM and above 4 µM, respectively. In [2], the EC50 is above 4 µM.
With `CC(C)(C)c1ccc(-c2cc(Nc3ccc4c(c3)OCCO4)ncn2)cc1`, the IC50 was 120 nM in series [3], 0.68 µM in series [1], 51 nM in series [11] and 270 nM in series [12]. Moreover, the EC50 in [2] was above 4 µM.

By IC50 is commonly meant the midpoint of a concentration-inhibition curve. The EC50 is the concentration needed to bring the measured effect to its halfway point. For orientation: Cmax means the highest concentration seen after dosing. Broadly, the AUC(0-inf) is the area under the concentration-time curve extrapolated to infinity. A low value points to less exposure. By clearance is commonly meant a measure of how efficiently the substance is removed, as volume per time. High values mean a high capacity for elimination, low ones a low capacity for elimination. The half-life is the time needed for the level to fall by half in the phase considered. A higher half-life goes with slow loss. Broadly, the Tmax is the time at which the peak concentration occurs. As a reminder, the bioavailability is the share of a dose that reaches the circulation, judged against a reference dose that is usually intravenous. High values mean good availability, low ones poor availability.
